Measurements collected from several papers.
Compare with care: the assays were run in different laboratories.
Organism: Escherichia coli
Read-out: microbial growth

| Compound | technique | strain | time | notes | MIC |
| --- | --- | --- | --- | --- | --- |
| CC(C)c1ccc(/C=C2\N=C(SCC(=O)O)N(c3ccccc3)C2=O)cc1 | broth dilution | ATCC25 ATCC25922 |  |  | 15 µg/mL |
| Cc1ccc2[nH]nc(-c3nnc(Nc4ccc(C)c(C)c4)s3)c2c1 |  | ATCC25922 |  |  | 124 µg/mL |
| CCCCCCCCCCCC[N+](C)(C)Cc1ccccc1 |  |  |  |  | 63 µM |
| CC(=O)C1=NN(c2ccccc2)C(=C(C#N)C(=O)c2ccc(Nc3cnccn3)cc2)S1 | broth dilution | ATCC10536 |  |  | 100 µg/mL |
| COc1cc(Cc2cnc(N)nc2N)cc(OC)c1OC | broth dilution | BW25113 | 18 h |  | 0.25 µg/mL |
| Cc1cc(Nc2nnc(-c3n[nH]c4ccc(C)cc34)s2)cc([N+](=O)[O-])c1 |  | ATCC25922 |  |  | 166 µg/mL |
| COc1ccc(-n2nc(C(=O)c3ccc(Nc4cnccn4)cc3)sc2=N)cc1 | broth dilution | ATCC10536 |  |  | 12.5 µg/mL |
| C[C@H]1COc2c(N3CCN(C)CC3)c(F)cc3c(=O)c(C(=O)O)cn1c23 |  | ATCC25922 |  | drug-resistant strain | ≤ 0.03 µg/mL |
| NC[C@H]1O[C@H](O[C@H]2[C@H](O)[C@@H](O[C@H]3O[C@H](CO)[C@@H](O)[C@H](N)[C@H]3O)[C@H](N)C[C@@H]2N)[C@H](N)C[C@@H]1O |  |  |  |  | ≤ 1 µg/mL |
| c1ccc(CSc2nc3ccc(-c4ccccc4)cc3cc2CNCc2ccc(CN3CCCC3)cc2)cc1 | broth dilution |  |  |  | > 128 µg/mL |
| CC1(C)S[C@@H]2[C@H](NC(=O)[C@H](N)c3ccccc3)C(=O)N2[C@H]1C(=O)O | broth dilution | ATCC25922 |  |  | 4 µg/mL |
| CC[C@H]1OC(=O)[C@H](C)[C@@H](O[C@H]2C[C@@](C)(OC)[C@@H](O)[C@H](C)O2)[C@H](C)[C@@H](O[C@@H]2O[C@H](C)C[C@H](N(C)C)[C@H]2O)[C@](C)(O)C[C@@H](C)CN(C)[C@H](C)[C@@H](O)[C@]1(C)O | broth dilution |  |  |  | 4 µM |
| Cc1ccc2[nH]nc(-c3nnc(Nc4cc(Cl)cc(Br)c4)s3)c2c1 |  | ATCC25922 |  |  | 228 µg/mL |
| CCN(CC)c1ccc(C=NC(=S)c2ccccc2)c(O)c1 | broth dilution | ATCC25922 |  |  | > 256 µg/mL |
| C[C@@H](O)[C@H]1C(=O)N2C(C(=O)O)=C(S[C@@H]3CN[C@H](C(=O)N(C)C)C3)[C@H](C)[C@H]12 |  |  |  |  | ≤ 0.25 µg/mL |
| Cc1ccc2[nH]nc(-c3nnc(Nc4ccc(F)cc4Cl)s3)c2c1 |  | ATCC25922 |  |  | 72.8 µg/mL |
| CC(=O)OCC1=C(C(=O)O)N2C(=O)[C@@H](NC(=O)Cc3cccs3)[C@H]2SC1 | broth dilution | ATCC10536 |  |  | 3.12 µg/mL |
| N[C@@H](Cc1c[nH]c2ccc(Cl)cc12)C(=O)O |  | MG1655 | 18 h |  | > 200 µM |
| CCN1CCC(CCNCc2cc3cc(Br)ccc3nc2SCc2ccccc2)CC1 | broth dilution |  |  |  | 32 µg/mL |
| CN(Cc1cnc2nc(N)nc(N)c2n1)c1ccc(C(=O)N[C@@H](CCC(=O)O)C(=O)O)cc1 | broth dilution | BW25113 | 18 h |  | > 250 µg/mL |
| CO/N=C(\C(=O)N[C@@H]1C(=O)N2C(C(=O)O)=CCS[C@H]12)c1csc(N)n1 | broth dilution | ATCC25922 |  |  | 0.125 µg/mL |
| Cc1ccc2[nH]nc(-c3nnc(Nc4ccc([N+](=O)[O-])cc4)s3)c2c1 |  | ATCC25922 |  |  | 92.8 µg/mL |

| Compound | technique | strain | time | notes | MIC |
| --- | --- | --- | --- | --- | --- |
| C[C@@H](O)[C@H]1C(=O)N2C(C(=O)O)=C(SCCN=CN)C[C@H]12 |  |  |  |  | ≤ 0.25 µg/mL |
| COc1ccc2ccc(O)c(/C=N/[C@H]3CCCC[C@H]3/N=C/c3ccc(-c4ccccc4)cc3O)c2c1 | broth dilution |  |  | clinical isolate | > 40 µM |
| CC1(C)S[C@@H]2[C@H](NC(=O)[C@H](N)c3ccccc3)C(=O)N2[C@H]1C(=O)O | broth dilution | ATCC25922 | 12 h |  | 8 µg/mL |
| COc1ccc(N2N=C(C(=O)c3ccc(Nc4cnccn4)cc3)SC2=C(C#N)C#N)cc1 | broth dilution | ATCC10536 |  |  | 6.25 µg/mL |
| CC1(C)S[C@@H]2[C@H](NC(=O)[C@H](N)c3ccccc3)C(=O)N2[C@H]1C(=O)O | broth dilution | ATCC25922 | 18 h | dark | 16 µM |
| c1ccc(CSc2nc3ccccc3cc2CNCc2ccc(N3CCCCC3)cc2)cc1 | broth dilution |  |  |  | > 128 µg/mL |
| COc1ccc2ccc(O)c(/C=N/[C@H]3CCCC[C@H]3/N=C/c3ccc(OCCN4CCCCC4)cc3O)c2c1 | broth dilution |  |  | clinical isolate | > 40 µM |
| O=C(N[C@H](CO)[C@H](O)c1ccc([N+](=O)[O-])cc1)C(Cl)Cl | broth dilution | ATCC10536 |  |  | 3.12 µg/mL |
| COc1cc2cc(CNCCN3CCN(C)CC3)c(SCc3ccccc3)nc2c(OC)c1OC | broth dilution |  |  |  | > 128 µg/mL |
| Cc1cc(O)cc(Nc2nnc(-c3n[nH]c4ccc(C)cc34)s2)c1 |  | ATCC25922 |  |  | 176 µg/mL |
| CCN(CC)c1ccc(C=NC(=O)c2ccccc2)c(O)c1 | broth dilution | ATCC25922 |  |  | > 256 µg/mL |
| O=C(N[C@H](CO)[C@H](O)c1ccc([N+](=O)[O-])cc1)C(Cl)Cl | broth dilution |  |  |  | 16 µg/mL |
| CCCCCCCCN=c1ccn(CCCCCCCCCCn2ccc(=NCCCCCCCC)cc2)cc1 |  |  |  |  | 0.5 µM |
| CN1CCN(CCNCc2cc3cc(Br)ccc3nc2SCc2ccccc2)CC1 | broth dilution |  |  |  | 16 µg/mL |
| COc1ccc2ccc(O)c(/C=N/[C@H]3CCCC[C@H]3/N=C/c3c(O)cccc3F)c2c1 | broth dilution |  |  | clinical isolate | > 40 µM |
| Brc1ccc2nc(SCc3ccccc3)c(CNCCC3CCN(C4CCCC4)CC3)cc2c1 | broth dilution |  |  |  | 32 µg/mL |
| [H]/N=C(/N)N[C@H]1[C@H](O)[C@@H](O)[C@H](O[C@@H]2O[C@@H](C)[C@](O)(C=O)[C@H]2O[C@@H]2O[C@@H](CO)[C@H](O)[C@@H](O)[C@@H]2NC)[C@@H](N/C(N)=N\[H])[C@@H]1O | broth dilution | ATCC25922 |  |  | 2 µg/mL |
| Cc1ccc2[nH]nc(-c3nnc(Nc4ccc(Br)cc4)s3)c2c1 |  | ATCC25922 |  |  | 251 µg/mL |
| CC(C)(O/N=C(\C(=O)N[C@@H]1C(=O)N2C(C(=O)[O-])=C(C[n+]3ccccc3)CS[C@H]12)c1csc(N)n1)C(=O)O |  |  |  |  | 0.25 µg/mL |
| CN(C)[C@@H]1C(O)=C(C(N)=O)C(=O)[C@@]2(O)C(O)=C3C(=O)c4c(O)cccc4[C@@](C)(O)[C@H]3C[C@@H]12 | broth dilution | ATCC25922 | 16 h |  | 3.1 µM |
| CO/N=C(\C(=O)N[C@@H]1C(=O)N2C(C(=O)O)=C(CSc3nc(=O)c(=O)[nH]n3C)CS[C@H]12)c1csc(N)n1 | broth dilution | ATCC25922 |  |  | 16 µg/mL |
